Data as given in ChEMBL document CHEMBL4014309, “Development of an Acrylate Derivative Targeting the NLRP3 Inflammasome for the Treatment of Inflammatory Bowel Disease” (J Med Chem, 2017).
Calls of active or inactive are those of the source. No cut-off for these calls is given here.

What was measured:
[1] = Glutathione reactivity assessed as adduct formation of the compound at pH 7.4 and 9
[2] = target: NACHT, LRR and PYD domains-containing protein 3 (Mus musculus) (UniProt Q8R4B8); assay: Inhibition of NLRP3 inflammasome in LPS-primed C57BL/6 mouse bone marrow derived macrophages assessed as reduction in ATP-induced caspase-1 activation at 10 to 100 uM preincubated for 1 hr followed by stimulation with ATP measured after 30 mins by Western blot analysis
[3] = organism: Mus musculus; assay: Inhibition of NF-kB signaling pathway in C57BL/6 mouse bone marrow derived macrophages assessed as reduction in LPS-induced TNFalpha gene expression at 10 to 100 uM preincubated for 30 mins followed by LPS stimulation measured after 4 hrs by qRT-PCR analysis
Summary of the method: (§1)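 C57BL/6 bone marrow macrophages, differentiated with 20% L-cell medium, were preincubated with compound for 30 min. They were then left untreated or given LPS (1 ng/mL, 4 h). Tnfa, Il6 and Il1b expression was measured by quantitative RT-PCR as 2^-ΔΔCt.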

[4] = target: NACHT, LRR and PYD domains-containing protein 3 (Mus musculus) (UniProt Q8R4B8); assay: Inhibition of NLRP3 in C57BL/6 mouse bone marrow derived macrophages assessed as reduction in LPS-induced IL-1beta gene expression at 10 to 100 uM preincubated for 30 mins followed by LPS stimulation measured after 4 hrs by qRT-PCR analysis; summary of the method: as §1
[5] = system: HEK293; assay: Cytotoxicity against HEK293 cells assessed as extracellular LDH level at 10 to 100 uM after 24 hrs; assay type: cell-based; settings: human, hek293, 24 h
[6] = target: NACHT, LRR and PYD domains-containing protein 3 (Homo sapiens) (UniProt Q96P20); assay: Irreversible inhibition of His-FLAG- tagged NLRP3-ATPase (unknown origin) at 100 uM preincubated for 55 mins followed by ATP addition measured after 40 mins by ADP-Glo assay
Summary of the method: (§2)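 His-FLAG NLRP3 (105 ng/well) captured on anti-FLAG-coated, BSA-blocked wells for 3 h at 4 °C. Compound (100 µM final, 2% DMSO) preincubated 55 min at 37 °C. Wells were washed three times (or not washed), then ATP (250 µM) was added for 40 min at 37 °C. ADP was read by ADP-Glo. Equal protein loading was checked by anti-His ELISA.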

[7] = target: NACHT, LRR and PYD domains-containing protein 3 (Homo sapiens) (UniProt Q96P20); assay: Irreversible inhibition of His-FLAG- tagged NLRP3-ATPase (unknown origin) at 100 uM preincubated for 55 mins followed by compound wash-out and ATP addition measured after 40 mins by ADP-Glo assay; summary of the method: as §2
[8] = Stability of the compound in simulated gastric fluid at 1.56 mg as suspension in olive oil and pH 2 after 2 hrs by UHPLC-MS analysis
Summary of the method: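 1.56 mg suspended in 100 µL olive oil, mixed with 100 µL SGF (pH 2, pepsin 3.2 mg/mL) for 2 h at 37 °C with shaking. Then 200 µL SIF (pH 7, pancreatin 2 mg/mL) was added for a further 2 h. Dedicated samples at 0, 30, 60 and 120 min were extracted with acetonitrile and analysed by UHPLC-MS. ≥3 repeats.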

[9] = system: Rattus norvegicus; assay: Antiinflammatory activity in DNBS-induced Sprague-Dawley rat colitis model assessed as body weight recovery at 12.5 to 50 mg/kg/day, ig administered as suspension in olive oil for 6 days simulatneously with 6 days of DNBS-challenge measured daily during compound dosing; assay type: functional, organism-based
Summary of the method: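 Colitis was induced with intrarectal DNBS (15 mg in 0.25 mL 50% ethanol). Intragastric treatment ran 6 days from the day of induction: 1 mg/kg/day in 1% methylcellulose, or 12.5–50 mg/kg/day in olive oil. Body weight change (g) was recorded at the end of treatment, mean ± SEM, n = 10.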

[10] = system: Rattus norvegicus; assay: Antiinflammatory activity in DNBS-induced Sprague-Dawley rat colitis model assessed as attenuation of DNBS-induced decrease in colonic length administered ig as suspension in olive oil for 6 days simulatneously with 6 days of DNBS-challenge; assay type: functional
[11] = system: Rattus norvegicus; assay: Antiinflammatory activity in DNBS-induced Sprague-Dawley rat colitis model assessed as DNBS-induced decrease in colonic length at 25 mg/kg/day, ig administered as suspension in olive oil for 6 days simulatneously with 6 days of DNBS-challenge (reference value: -34.4%); assay type: functional; design: scale not given: the % may be the effect or the level left
[12] = system: Rattus norvegicus; assay: Antiinflammatory activity in DNBS-induced Sprague-Dawley rat colitis model assessed as DNBS-induced decrease in colonic length at 50 mg/kg/day, ig administered as suspension in olive oil for 6 days simulatneously with 6 days of DNBS-challenge (reference value: -34.4%); assay type: functional; design: scale not given: the % may be the effect or the level left
[13] = system: Rattus norvegicus; assay: Antiinflammatory activity in DNBS-induced Sprague-Dawley rat colitis model assessed as DNBS-induced macroscopic damage score at 12.5 mg/kg/day, ig administered as suspension in olive oil for 6 days simulatneously with 6 days of DNBS-challenge (reference value: 8.6 +/- 0.6); assay type: functional
[14] = system: Rattus norvegicus; assay: Antiinflammatory activity in DNBS-induced Sprague-Dawley rat colitis model assessed as DNBS-induced macroscopic damage score at 25 mg/kg/day, ig administered as suspension in olive oil for 6 days simulatneously with 6 days of DNBS-challenge (reference value: 8.6 +/- 0.6); assay type: functional
[15] = target: NACHT, LRR and PYD domains-containing protein 3 (Homo sapiens) (UniProt Q96P20); assay: Inhibition of recombinant human NLRP3 ATPase assessed as hydrolysis of ATP preincubated for 15 mins followed by addition of ATP measured after 40 mins by ADP-Glo assay
Summary of the method: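 Human recombinant NLRP3 (0.105 µg) in 20 mM Tris-HCl pH 7.8, 133 mM NaCl, 20 mM MgCl2, 3 mM KCl, 0.56 mM EDTA, 0.5% DMSO. Compound (100 or 50 µM) was preincubated 15 min at 37 °C, then ATP (250 µM) was added for 40 min at 37 °C. ADP was read by ADP-Glo luminescence. Result is % inhibition vs vehicle; mean ± SEM, ≥3 experiments.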

[16] = target: NACHT, LRR and PYD domains-containing protein 3 (Mus musculus) (UniProt Q8R4B8); assay: Inhibition of NLRP3 inflammasome in LPS-primed C57BL/6 mouse bone marrow derived macrophages assessed as reduction in ATP-induced pyroptosis at 10 to 100 uM preincubated for 1 hr followed by stimulation with ATP measured after 30 mins by LDH release assay
Summary of the method: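 Bone marrow macrophages from C57BL/6 mice, differentiated with 20% L-cell medium, primed with LPS (1 µg/mL, 3 h). Test agent or vehicle was added for 1 h, then ATP (5 mM, 30 min) or nigericin (10 µM, 30 min). IL-1β in the medium was measured by ELISA. LDH in the medium was measured colorimetrically as % of total cellular LDH.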

[17] = system: Rattus norvegicus; assay: Toxicity in Sprague-Dawley rat at 50 mg/kg/day, ig; assay type: organism-based; settings: in vivo, po
Summary of the method: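 Rats received intrarectal DNBS (15 mg in 0.25 mL 50% ethanol) or none. Dosing was intragastric for 6 days from induction: compound 12.5–50 mg/kg/day in 0.2 mL olive oil, or dexamethasone 1 mg/kg/day in 0.2 mL 1% methylcellulose. Body weight change was recorded at end; n = 10, mean ± SEM.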

NACHT, LRR and PYD domains-containing protein 3 (Mus musculus), sequence (Q8R4B8 whole entry, the tested form may be a part): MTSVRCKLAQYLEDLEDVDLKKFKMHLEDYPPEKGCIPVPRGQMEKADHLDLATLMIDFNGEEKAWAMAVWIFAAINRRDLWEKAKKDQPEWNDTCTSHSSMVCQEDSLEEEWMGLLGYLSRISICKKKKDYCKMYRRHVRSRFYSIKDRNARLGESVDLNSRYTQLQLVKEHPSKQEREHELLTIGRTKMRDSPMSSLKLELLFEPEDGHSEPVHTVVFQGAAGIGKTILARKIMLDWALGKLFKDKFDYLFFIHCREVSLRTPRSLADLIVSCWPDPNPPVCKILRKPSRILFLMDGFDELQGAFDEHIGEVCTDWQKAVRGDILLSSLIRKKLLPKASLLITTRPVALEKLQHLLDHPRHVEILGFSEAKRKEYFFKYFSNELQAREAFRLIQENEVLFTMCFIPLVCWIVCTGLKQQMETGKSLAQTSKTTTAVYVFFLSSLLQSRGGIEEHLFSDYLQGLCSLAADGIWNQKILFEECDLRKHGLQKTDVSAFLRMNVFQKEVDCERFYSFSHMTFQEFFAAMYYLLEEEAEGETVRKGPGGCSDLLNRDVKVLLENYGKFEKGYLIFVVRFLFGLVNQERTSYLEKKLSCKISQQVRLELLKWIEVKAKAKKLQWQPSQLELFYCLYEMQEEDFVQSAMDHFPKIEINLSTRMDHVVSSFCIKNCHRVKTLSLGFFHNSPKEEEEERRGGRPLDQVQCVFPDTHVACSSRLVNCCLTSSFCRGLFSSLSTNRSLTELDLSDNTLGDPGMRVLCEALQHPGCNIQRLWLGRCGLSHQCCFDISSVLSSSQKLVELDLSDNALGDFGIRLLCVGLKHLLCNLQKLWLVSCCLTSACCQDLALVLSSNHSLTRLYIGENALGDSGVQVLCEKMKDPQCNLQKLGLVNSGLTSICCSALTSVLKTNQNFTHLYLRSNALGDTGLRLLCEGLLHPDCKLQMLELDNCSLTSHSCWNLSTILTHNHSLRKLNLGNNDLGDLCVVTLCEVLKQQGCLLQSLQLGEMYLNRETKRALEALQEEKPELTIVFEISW
NACHT, LRR and PYD domains-containing protein 3 (Homo sapiens), sequence (Q96P20 whole entry, the tested form may be a part): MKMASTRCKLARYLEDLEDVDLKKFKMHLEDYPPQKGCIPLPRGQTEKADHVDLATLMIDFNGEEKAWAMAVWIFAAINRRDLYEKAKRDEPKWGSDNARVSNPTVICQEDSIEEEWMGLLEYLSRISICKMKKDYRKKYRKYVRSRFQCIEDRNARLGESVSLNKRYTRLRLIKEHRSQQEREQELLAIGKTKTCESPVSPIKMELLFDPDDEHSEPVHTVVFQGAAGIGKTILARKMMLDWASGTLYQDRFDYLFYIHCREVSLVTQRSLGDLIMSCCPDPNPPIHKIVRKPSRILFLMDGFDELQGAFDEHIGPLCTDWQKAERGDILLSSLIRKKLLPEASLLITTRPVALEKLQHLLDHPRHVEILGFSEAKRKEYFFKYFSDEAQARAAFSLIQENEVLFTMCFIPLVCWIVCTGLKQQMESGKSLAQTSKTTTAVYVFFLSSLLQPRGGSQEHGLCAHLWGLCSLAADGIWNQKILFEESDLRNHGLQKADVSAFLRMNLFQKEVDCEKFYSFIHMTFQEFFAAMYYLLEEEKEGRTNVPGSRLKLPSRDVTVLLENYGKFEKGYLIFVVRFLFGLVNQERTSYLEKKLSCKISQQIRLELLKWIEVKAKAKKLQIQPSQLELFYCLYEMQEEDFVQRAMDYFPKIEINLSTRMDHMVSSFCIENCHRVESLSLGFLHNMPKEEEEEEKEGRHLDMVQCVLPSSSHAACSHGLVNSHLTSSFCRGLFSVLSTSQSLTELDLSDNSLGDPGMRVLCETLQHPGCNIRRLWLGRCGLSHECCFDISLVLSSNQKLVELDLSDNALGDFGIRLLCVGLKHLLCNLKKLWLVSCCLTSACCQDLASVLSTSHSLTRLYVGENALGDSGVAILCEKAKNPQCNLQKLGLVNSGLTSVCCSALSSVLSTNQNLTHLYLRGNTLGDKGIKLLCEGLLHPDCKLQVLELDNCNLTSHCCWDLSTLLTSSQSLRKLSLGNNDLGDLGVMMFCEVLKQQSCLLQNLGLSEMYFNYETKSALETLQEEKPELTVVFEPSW

For `C=C(Cc1ccccc1Cl)C(=O)OCC`, the Drug metabolism [1] was “Metabolite not detected”, the inhibition [2] was “Active” and the inhibition [3] was “Active”. For the same compound, the inhibition [4] was “Active”, the Activity [5] was “Non-Toxic” and the inhibition [6] was 45%. For the same compound, the inhibition [7] was 40%, the Stability [8] was greater than 99.5% and the Activity [9] was “Active”. The Activity [10] was “Dose-dependent effect”, the Activity [11] was -13% and the Activity [12] was -8%. The Activity_index [13] was 4.7, the Activity_index [14] was 3.1 and the inhibition [15] was “Dose-dependent effect”. For the same compound, the inhibition [16] was “Active” and the Activity [17] was “Non-Toxic”.
